Source: ChEMBL document CHEMBL1143932, “Biochemical and biological properties of 5-bromotubercidin: differential effects on cellular DNA-directed and viral RNA-directed RNA synthesis” (Bioorg Med Chem, 2008)
Activity calls are given as the source filed them. The calls are words filed in the database; no cut-off is given here.

How the values were obtained:
[1] = organism: Oryctolagus cuniculus; test: Activity of rabbit liver adenosine kinase
Summary of the method: (§1)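 Adenosine kinase partially purified from rabbit liver. Assay in 20 mM KPO4 pH 5.8 with 0.7 mM ATP, 0.25 mM phosphoenol pyruvate, 0.5 mM MgCl2, 50 mM KCl, pyruvate kinase and 7–70 µM radioactive nucleoside substrate, at 25 °C. Reaction stopped with 0.25 M perchloric acid. Nucleotides separated by paper electrophoresis at pH 3.5 and counted by scintillation. Km, Ki and relative Vmax (adenosine = 100) derived.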

[2] = organism: Oryctolagus cuniculus; test: Activity of rabbit liver adenosine kinase relative to adenosine; summary of the method: as §1
[3] = tested on: L2; test: Growth inhibition of mouse L2 cells at 15 uM

Compound | Km [1] | Vmax [1] | Activity [2] | Activity [3]
Nc1ncnc2c1ncn2[C@@H]1O[C@H](CO)[C@@H](O)[C@H]1O | 5.5 µM | 3.13 µM/min | – | –
Nc1ncnc2c1ccn2[C@@H]1O[C@H](CO)[C@@H](O)[C@H]1O | 9.5 µM | 3.57 µM/min | 114 | Active
